Reference: ChEMBL document CHEMBL4325910, “Design and synthesis of rosiglitazone-ferulic acid-nitric oxide donor trihybrids for improving glucose tolerance” (Eur J Med Chem, 2019)
The source made the active and inactive calls. No cut-off for these calls is given here.

Legend:
Aquaporin-2 [1] = target: T1, Aquaporin-2 (Homo sapiens, UniProt P41181); assay: Induction of membrane translocation of biotinylated human AQP2 expressed in rat IMCD cells at 100 uM after 30 mins by FITC-staining based confocal fluorescence microscopic analysis; type: cell-based; details: 0.5 h
T1 sequence (P41181 whole entry): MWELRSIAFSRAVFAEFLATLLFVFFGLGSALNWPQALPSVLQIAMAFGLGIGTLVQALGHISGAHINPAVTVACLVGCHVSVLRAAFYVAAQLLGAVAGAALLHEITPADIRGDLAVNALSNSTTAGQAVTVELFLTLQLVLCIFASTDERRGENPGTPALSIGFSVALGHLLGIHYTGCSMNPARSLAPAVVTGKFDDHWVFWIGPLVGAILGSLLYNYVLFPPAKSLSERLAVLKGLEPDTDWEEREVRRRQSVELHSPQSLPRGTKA
How it was run: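 Primary SD rat IMCD cells, day 5, were transfected with a human AQP2 plasmid (5 h, serum-free) and cultured 48 h. They were treated for 30 min, with 0.1% DMSO as vehicle and forskolin 100 μM as reference. Cells were fixed in paraformaldehyde, permeabilized with Triton X-100 and quenched with H2O2/methanol. They were stained with FITC-anti-AQP2 and imaged by confocal microscopy.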

Aquaporin-2 [2] = target: T1, Aquaporin-2; assay: Induction of membrane translocation of biotinylated human AQP2 expressed in rat IMCD cells at 100 uM after 30 mins by Western blot analysis; type: cell-based; details: 0.5 h
How it was run: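 Human AQP2-transfected primary rat IMCD cells were treated for 30 min. Surface proteins were biotinylated with sulfo-NHS-LC-biotin (3 mg/mL, 60 min, 4 °C), then cells lysed in 1% NP-40 and pulled down overnight on streptavidin beads. Biotinylated and total AQP2 (30 μg/lane) were blotted with anti-AQP2 and quantified by densitometry as the biotinylated/total ratio. Three experiments, mean ± SD.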

3T3-L1 = assay: Induction of insulin-stimulated 2-NBDG uptake in TNF-alpha-induced insulin resistant mouse 3T3L1 cells at 10 uM preincubated for 48 hrs followed by 2-NBDG addition measured after 30 mins in presence of insulin by fluorescence assay; type: functional, cell-based
How it was run: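 Day-8 differentiated 3T3-L1 adipocytes received TNF-α (4 ng/mL) daily for 4 days. They were pretreated in triplicate for 48 h (C-PTIO 20 μM where indicated), then given 100 μM 2-NBDG at 37 °C for 30 min in the dark, with or without insulin. After KRP washes, fluorescence was read at Ex/Em 485/515 nm. Three experiments, mean ± SD.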

L02 = assay: Inhibition of cellular glucose output in dexamethasone-induced insulin resistant human L02 cells assessed as insulin-stimulated glucose uptake at 10 uM preincubated for 24 hrs followed by insulin stimulation measured after 24 hrs by glucose oxidase method (reference value: 4.5 +/- 0.7%); type: functional; design: scale not given: the % may be the effect or the level left

SMILES	Activity (3T3-L1)	Activity (L02) [%]	also measured
C=C[C@@]1(C)CC(=O)[C@]2(O)[C@@]3(C)[C@@H](O)CCC(C)(C)[C@@H]3[C@H](O)[C@H](OC(C)=O)[C@@]2(C)O1 [COLFORSIN]	–	–	Activity (Aquaporin-2 [1]): Active; Activity (Aquaporin-2 [2]): Active
COC(=O)/C=C/c1ccc(O)c(OC)c1	Active	–	–
COc1cc(/C=C/C(=O)OCCCCO[N+](=O)[O-])ccc1OC(=O)CCC(=O)OCN1C(=O)SC(Cc2ccc(OCCN(C)c3ccccn3)cc2)C1=O (centres undefined)	–	7.8	–
COc1cc(/C=C/C(=O)OCCCO[N+](=O)[O-])ccc1OC(=O)CCC(=O)OCN1C(=O)SC(Cc2ccc(OCCN(C)c3ccccn3)cc2)C1=O (centres undefined)	–	10	–
COc1cc(/C=C/C(=O)OCN2C(=O)SC(Cc3ccc(OCCN(C)c4ccccn4)cc3)C2=O)ccc1OCCCCO[N+](=O)[O-] (centres undefined)	inactive	11.1	–
COc1cc(/C=C/C(=O)OCN2C(=O)SC(Cc3ccc(OCCN(C)c4ccccn4)cc3)C2=O)ccc1OCCCCCO[N+](=O)[O-] (centres undefined)	–	7.1	–
COc1cc(/C=C/C(=O)OCCCCCO[N+](=O)[O-])ccc1OC(=O)OCN1C(=O)SC(Cc2ccc(OCCN(C)c3ccccn3)cc2)C1=O (centres undefined)	–	7.1	–
COc1cc(/C=C/C(=O)OCN2C(=O)SC(Cc3ccc(OCCN(C)c4ccccn4)cc3)C2=O)ccc1OCCCCCCO[N+](=O)[O-] (centres undefined)	–	8.5	–
COc1cc(/C=C/C(=O)OCCCCO[N+](=O)[O-])ccc1OC(=O)OCN1C(=O)SC(Cc2ccc(OCCN(C)c3ccccn3)cc2)C1=O (centres undefined)	Active	12.2	–
COc1cc(/C=C/C(=O)OCN2C(=O)SC(Cc3ccc(OCCN(C)c4ccccn4)cc3)C2=O)ccc1OCCCO[N+](=O)[O-] (centres undefined)	inactive	11.5	–
COc1cc(/C=C/C(=O)OCCCCCCO[N+](=O)[O-])ccc1OC(=O)OCN1C(=O)SC(Cc2ccc(OCCN(C)c3ccccn3)cc2)C1=O (centres undefined)	–	8	–
COc1cc(/C=C/C(=O)OCCCCCCO[N+](=O)[O-])ccc1OC(=O)CCC(=O)OCN1C(=O)SC(Cc2ccc(OCCN(C)c3ccccn3)cc2)C1=O (centres undefined)	–	6.8	–
COC(=O)/C=C/c1ccc(OC(=O)OCN2C(=O)SC(Cc3ccc(OCCN(C)c4ccccn4)cc3)C2=O)c(OC)c1 (centres undefined)	Active	–	–
COc1cc(/C=C/C(=O)OCCCO[N+](=O)[O-])ccc1OC(=O)OCN1C(=O)SC(Cc2ccc(OCCN(C)c3ccccn3)cc2)C1=O (centres undefined)	–	9.6	–
COc1cc(/C=C/C(=O)OCCCCCO[N+](=O)[O-])ccc1OC(=O)CCC(=O)OCN1C(=O)SC(Cc2ccc(OCCN(C)c3ccccn3)cc2)C1=O (centres undefined)	–	10.1	–
